In paper PMC5352984 (Journal of medicinal chemistry, 2017):
Values belong to the compound of their own block, whether it stands above or below them.

Legend:
[1] = tested on: GLP; conditions: cited from earlier work
[2] = tested on: 29 PKMTs, PRMTs, DNMTs, and RNMTs; assay: Selectivity assays against a methyltransferase panel; type: biochemical
Procedure, shortened: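 Quenched with 7.5 M guanidine HCl, diluted in 20 mM Tris pH 8.0, FlashPlate counted after 1 h. DOT1L, ASH1L, DNMT3A/3L, DNMT3B/3L: 1 h RT, TCA filter capture, washes, scintillation count. No-compound = 100%, no-enzyme = 0%.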

[3] = molecular target: T1, G9a (Homo sapiens, UniProt Q96KQ7); assay: G9a scintillation proximity methyltransferase assay; type: biochemical; conditions: ratio of IC50 versus compound 14
T1 sequence (Q96KQ7 1-1210): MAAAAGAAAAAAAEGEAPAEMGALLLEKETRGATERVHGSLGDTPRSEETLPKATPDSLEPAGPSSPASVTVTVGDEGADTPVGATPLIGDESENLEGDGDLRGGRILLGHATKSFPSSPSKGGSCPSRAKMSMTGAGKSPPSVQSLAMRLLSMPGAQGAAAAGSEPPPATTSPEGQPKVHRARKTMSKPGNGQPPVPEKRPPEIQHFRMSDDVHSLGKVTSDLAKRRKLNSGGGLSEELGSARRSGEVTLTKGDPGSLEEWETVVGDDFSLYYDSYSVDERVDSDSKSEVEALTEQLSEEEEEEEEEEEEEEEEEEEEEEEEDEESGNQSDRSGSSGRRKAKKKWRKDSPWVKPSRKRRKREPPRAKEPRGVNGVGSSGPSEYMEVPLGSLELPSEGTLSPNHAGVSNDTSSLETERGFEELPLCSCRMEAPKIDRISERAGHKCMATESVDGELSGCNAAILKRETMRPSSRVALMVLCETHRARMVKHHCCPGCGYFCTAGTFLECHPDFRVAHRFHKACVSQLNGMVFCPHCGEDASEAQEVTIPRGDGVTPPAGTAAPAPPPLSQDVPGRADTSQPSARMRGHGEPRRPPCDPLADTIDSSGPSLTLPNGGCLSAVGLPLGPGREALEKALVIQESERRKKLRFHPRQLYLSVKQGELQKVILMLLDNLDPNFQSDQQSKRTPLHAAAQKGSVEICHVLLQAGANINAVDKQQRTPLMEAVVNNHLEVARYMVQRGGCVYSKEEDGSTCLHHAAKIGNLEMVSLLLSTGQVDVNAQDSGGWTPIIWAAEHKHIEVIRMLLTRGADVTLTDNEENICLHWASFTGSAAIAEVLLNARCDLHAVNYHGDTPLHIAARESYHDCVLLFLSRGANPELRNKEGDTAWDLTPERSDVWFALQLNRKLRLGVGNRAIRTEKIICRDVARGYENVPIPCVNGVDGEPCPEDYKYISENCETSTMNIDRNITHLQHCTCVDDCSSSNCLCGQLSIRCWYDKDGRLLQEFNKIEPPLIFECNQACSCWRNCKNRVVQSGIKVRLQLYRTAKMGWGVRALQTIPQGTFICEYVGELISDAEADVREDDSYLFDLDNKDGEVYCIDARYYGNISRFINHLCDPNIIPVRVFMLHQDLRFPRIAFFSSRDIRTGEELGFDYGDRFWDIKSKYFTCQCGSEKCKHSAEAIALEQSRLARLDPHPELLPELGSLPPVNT

Structure (SMILES): COc1cc2nc(N3CCCN(C)CC3)nc(NC3CCN(Cc4ccccc4)CC3)c2cc1OC [Compound 1]
selectivity for GLP over G9a [1]: 3–5 fold

inhibition of 29 methyltransferases ([2]; compound at 10 μM): did not inhibit
Structure (SMILES): COc1cc2nc(N3CCOCC3)nc(NC3CCN(C)CC3)c2cc1OC [Compound 4, 6,7-Dimethoxy-N-(1-methylpiperidin-4-yl)-2-morpholinoquinazolin-4-amine]

potency increase for G9a compared with 14 [3]: 21 fold
Structure (SMILES): COc1cc2nc(N3CCCN(C)CC3)nc(NC3CCN(C)CC3)c2cc1OC [Compound 15, 6,7-Dimethoxy-2-(4-methyl-1,4-diazepan-1-yl)-N-(1-methylpiperidin-4-yl)quinazolin-4-amine]

Structure (SMILES): CCCCCCNc1nc(NC2CCN(C)CC2)c2cc(OC)c(OC)cc2n1 [Compound 18, N^2-Hexyl-6,7-dimethoxy-N^4-(1-methylpiperidin-4-yl)quinazoline-2,4-diamine]
inhibition of 29 methyltransferases ([2]; compound at 1 μM): did not inhibit
